A selection: hits, their analogues and other compounds. The true share with any hit is near 3.5%.
RGS4 act: potentiators or activators of RGS4; HEK293 M3R/inducible RGS4, carbachol calcium flux Fluo4; hits give low values; B-score at 10 µM; AID 463111; 0.92% of 310,000 active;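 active = B-score of the integrated calcium signal more than 4 SD below the library mean, with starting fluorescence not abnormally high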;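 also: negative B-score means reduced calcium response which marks RGS4 activation or potentiation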
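Reagent: ECmax carbachol challenge; Test system: M3R-expressing HEK293 line, RGS4 induced by doxycycline; Schedule: overnight RGS4 induction, 30 min dye load 37 °C, 20 min compound RT; Detection: calcium dye Fluo4 fluorescence; Read-out: Agonist-evoked peak-minus-minimum fluorescence over baseline, integrated ratio, B score.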
RGS4 inh: human RGS4 inhibition | P49798 | HEK293 M3R/RGS4 inducible, Fluo-4 calcium flux; hits give high values; triggered by carbachol at its EC20 | B-score at 10 µM | 0.45% of 310,000 active | AID 463165;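 active = B-score, a plate-corrected calcium signal, over three deviations above library mean, with baseline fluorescence within five deviations of library mean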;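 also: RGS4 expression induced by doxycycline in cells with stable M3 receptor; B-score is computed from the integrated fluorescence ratio over baseline after carbachol; higher B-score means a larger calcium signal and so more RGS4 inhibition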
Target sequence (P49798 whole entry, looked up): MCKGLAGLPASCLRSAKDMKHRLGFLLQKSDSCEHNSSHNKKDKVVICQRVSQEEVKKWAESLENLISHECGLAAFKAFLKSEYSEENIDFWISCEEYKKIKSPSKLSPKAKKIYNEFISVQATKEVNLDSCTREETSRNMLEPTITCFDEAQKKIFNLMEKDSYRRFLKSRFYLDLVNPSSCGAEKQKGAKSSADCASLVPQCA
MrgX1 antag: human MrgX1 receptor antagonism, primary screen | MRGX1-HEK293 calcium flux, Fluo-4, BAM8-22 antagonism; hits give low values | B-score at 10 µM | 1.3% of 310,000 active | AID 588676 | Q96LB2;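 active = calcium-response B-score plate-corrected more than 3 library SD below zero, starting fluorescence within 5 deviations, no agonist response on first addition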;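 also: peak minus trough fluorescence over baseline after final BAM8-22 challenge near maximal dose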
Target sequence (Q96LB2 whole entry, looked up): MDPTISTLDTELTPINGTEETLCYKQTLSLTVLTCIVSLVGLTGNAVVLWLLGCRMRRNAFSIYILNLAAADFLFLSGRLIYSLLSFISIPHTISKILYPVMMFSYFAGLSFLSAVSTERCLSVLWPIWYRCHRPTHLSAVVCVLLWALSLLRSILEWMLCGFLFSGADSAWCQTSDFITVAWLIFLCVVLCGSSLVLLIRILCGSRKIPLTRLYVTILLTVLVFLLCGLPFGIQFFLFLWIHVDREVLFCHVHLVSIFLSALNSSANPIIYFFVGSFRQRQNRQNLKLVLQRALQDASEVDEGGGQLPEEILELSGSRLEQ
MrgX1 agonist: activates human MrgX1 receptor signaling; Q96LB2; MrgX1-HEK293 cells, Fluo-4 calcium fluorescence, agonist mode; hits give high values; B-score at 10 µM; 0.44% of 310,000 active;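 active = calcium response B-score plate-corrected fluorescence ratio at least 3 library SD, with starting fluorescence B-score inside 5 SD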
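System: HEK293 cells stably expressing human MrgX1 receptor; Dosing: test compound in the initial addition of three; Schedule: overnight plating, then 30 min 37 °C plus 30 min room-temperature dye loading; Detection: kinetic calcium dye fluorescence, Fluo-4 NW; Controls: per-plate positive and negative controls for Z′ factor.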
MrgX1 PAM: allosterically activates human MrgX1 receptor signaling; AID 588675; 0.63% of 310,000 active; B-score at 10 µM; Q96LB2; MrgX1-HEK293, Fluo-4 calcium flux, FDSS; hits give high values;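 active = plate-corrected calcium response at least 3 library SD above typical, normal starting fluorescence, not activating the receptor alone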;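 also: compound read alongside a low EC10 to EC30 dose of BAM8-22 agonist; peak minus trough fluorescence over baseline measured at the second addition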
MrgX1 ant reconf: human MrgX1 receptor antagonism, re-confirmation screen; remaining BAM8-22 calcium response % of control (hits give low values), % at 10 µM; 19% of 2,300 active; MrgX1-HEK293, BAM8-22 calcium flux, Fluo-4; hits give low values; shares compounds with MrgX1 antag;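 active = remaining agonist calcium response no higher than 100% minus 3 SD of agonist-only control wells, with starting fluorescence near control levels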;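 also: agonist BAM8-22 given at a near maximal EC90 to ECmax level; peak minus minimum fluorescence divided by baseline after agonist addition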
HEK293 Ca flux: activity in parental HEK293 cells lacking MrgX1; shares compounds with MrgX1 antag; Fluo-4 calcium fluorescence, FDSS; fluorescence ratio F(max-min)/F0 at 10 µM; 2% of 4,000 active; AID 624111;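 active = duplicate-averaged calcium fluorescence ratio at least three times the standard deviation of buffer wells, a nonspecific response in parental cells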
HEK293 Ca counter: counter-screen for MrgX1 allosteric activators: effect in parental HEK293 cells. shares compounds with MrgX1 antag. parental HEK293 calcium flux, Fluo-4 fluorescence ratio; hits give high values. fluorescence ratio F(max-min)/F0 at 10 µM. 0.4% of 4,000 active. AID 624114;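 active = calcium fluorescence ratio, averaged over duplicates, at least 3 SD of the buffer-well ratio, meaning a nonspecific response in receptor-free cells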;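 also: untransfected parental HEK293 lacking MrgX1 used as counterscreen for MrgX1 allosteric activators; fluorescence change taken during the second addition on a kinetic imager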
HEK293 Ca cntr2: counter-screen for MrgX1 activators: effect in parental HEK293 cells. shares compounds with MrgX1 antag. Fluo-4 calcium fluorescence (FDSS); hits give high values. fluorescence ratio F(max-min)/F0 at 10 µM. 8.7% of 4,000 active. AID 624115;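 active = calcium fluorescence ratio at least three times the spread of buffer wells, meaning a non-specific response in parental cells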
Large screens that a line does not name were inactive (follow-up assays come after a bar, where shown).

O=C(O)CSc1nnc(CNc2cccc(C(F)(F)F)c2)n1Cc1ccco1	MrgX1 antag -7.36 | MrgX1 ant reconf 78.9% | HEK293 Ca flux inactive | HEK293 Ca counter inactive | HEK293 Ca cntr2 inactive
CN(C)CCNC(=O)c1cccc(S(=O)(=O)Nc2ccc(F)cc2)c1	none
CCC(=O)c1ccccc1OCCCCn1cncn1	none
CCn1c(=NC(=O)CS(=O)(=O)c2ccc(C)cc2)sc2cccc(OC)c21	none
CCOc1ccc(N(CC(=O)Nc2cc(Cl)ccc2C)S(C)(=O)=O)cc1	none
O=C(NCC1CCCCC1)c1cccc(Br)c1	none
Cc1ccccc1OCCCN1CCCC1	MrgX1 antag -7.2 | MrgX1 ant reconf inactive | HEK293 Ca flux inactive | HEK293 Ca counter inactive | HEK293 Ca cntr2 inactive
CCCCN(C(=O)c1cccc(S(=O)(=O)N2CCN(C)CC2)c1)c1c(N)n(CCC)c(=O)[nH]c1=O	MrgX1 antag -14.9 | MrgX1 ant reconf inactive | HEK293 Ca flux inactive | HEK293 Ca counter inactive | HEK293 Ca cntr2 inactive
Cc1ccc(S(=O)(=O)Nc2ccc(Oc3cccnc3)nc2)cc1	none
COC(=O)c1ccc(Oc2ccc(C(F)(F)F)cn2)cc1	none
CCC(CC)C1=NN2C(=N)/C(=C/c3ccc(OC(=O)c4ccco4)cc3)C(=O)N=C2S1	none
CC(=O)Nc1ccc(S(=O)(=O)N2CCN(S(=O)(=O)c3ccc(F)c(F)c3F)CC2)cc1	none
O=C(NCCN1CCOCC1)c1ccc2c(c1)ncn2C1CCCCC1	MrgX1 antag -6.8 | MrgX1 ant reconf inactive | HEK293 Ca flux inactive | HEK293 Ca counter inactive | HEK293 Ca cntr2 inactive
O=C(c1ccccc1-c1ccccc1)N1CCCCC1	MrgX1 antag -5.2 | MrgX1 ant reconf inactive | HEK293 Ca flux inactive | HEK293 Ca counter inactive | HEK293 Ca cntr2 inactive
COC1=CC(=O)CC(C)C12Oc1cc(OC)cc(OC)c1C2=O (stereo unspecified)	MrgX1 antag -5.91 | MrgX1 ant reconf inactive | HEK293 Ca flux inactive | HEK293 Ca counter inactive | HEK293 Ca cntr2 inactive
Cc1ccc(NC(=O)C2(c3cccs3)CCOCC2)cc1C	MrgX1 antag -4.8 | MrgX1 ant reconf inactive | HEK293 Ca flux inactive | HEK293 Ca counter inactive | HEK293 Ca cntr2 inactive
CCC1=NN2C(=N)/C(=C/c3ccc(OS(=O)(=O)c4ccc(C)cc4)c(OC)c3)C(=O)N=C2S1	none
Brc1ccc(/C=N/Nc2ccc3ccccc3n2)cc1	none
O=C1CCN(S(=O)(=O)c2ccc(Cl)cc2)CCN1	MrgX1 antag -4.64 | MrgX1 ant reconf 84.2% | HEK293 Ca flux inactive | HEK293 Ca counter inactive | HEK293 Ca cntr2 inactive
CCOc1ccc(/C=N/n2c(COc3ccccc3)n[nH]c2=S)cc1OC	none
CC(C)c1ccccc1NC(=O)C1CC(=O)N(C2CCCC2)C1 (stereo unspecified)	MrgX1 antag -5.12 | MrgX1 ant reconf inactive | HEK293 Ca flux inactive | HEK293 Ca counter inactive | HEK293 Ca cntr2 inactive
Cc1cccnc1Nc1nc(-c2ccc(O)cc2)cs1	none
CCOc1ccc(S(=O)(=O)N2CCC(C(=O)NCc3ccccn3)CC2)cc1C	none
Cc1cc(C)c2nc(NNC(=O)c3ccc(S(=O)(=O)N4CCCC(C)C4)cc3)sc2c1 (stereo unspecified)	none
CC(C)(CNC(=O)c1ccc(NS(=O)(=O)c2ccc(Br)cc2)cc1)N1CCOCC1	MrgX1 antag -6.5 | MrgX1 ant reconf 51.2% | HEK293 Ca flux inactive | HEK293 Ca counter inactive | HEK293 Ca cntr2 inactive
O=C(Nc1ccc(S(=O)(=O)Nc2ccccc2)cc1)c1ccc(CN2CCOCC2)cc1	MrgX1 antag -4.55 | MrgX1 ant reconf 78.9% | HEK293 Ca flux inactive | HEK293 Ca counter inactive | HEK293 Ca cntr2 inactive
Cc1ccc(-c2c(C(=O)N/N=C/c3c[nH]c4ccccc34)nnn2-c2nonc2N)cc1	none
Cc1noc(C)c1CSc1ncnc2ccccc12	MrgX1 antag -7.66 | MrgX1 ant reconf inactive | HEK293 Ca flux inactive | HEK293 Ca counter inactive | HEK293 Ca cntr2 inactive
CCCCNC(=S)Nc1ccc(SC(F)F)cc1	MrgX1 antag -6.93 | MrgX1 ant reconf inactive | HEK293 Ca flux inactive | HEK293 Ca counter inactive | HEK293 Ca cntr2 inactive
O=C(c1cc(-c2ccccc2)nc2ccccc12)N1CCOCC1	none
O=C(COC(=O)/C=C/C(=O)N1CCN(c2ccccc2)CC1)NC(c1ccccc1)c1ccccc1	none
Cc1ccc(-c2nc3cccnc3o2)cc1NC(=O)COc1ccc(C(C)(C)C)cc1	RGS4 act -8.21, MrgX1 antag -12.2 | MrgX1 ant reconf 82.8% | HEK293 Ca flux inactive | HEK293 Ca counter inactive | HEK293 Ca cntr2 inactive
O=C(c1ccco1)N1CCN(C(=O)c2cc(-c3ccncc3)nc3ccc(Br)cc23)CC1	none
COc1ccc(N(CC(=O)O)S(=O)(=O)c2cccnc2)cc1	MrgX1 antag -6.8 | MrgX1 ant reconf inactive | HEK293 Ca flux inactive | HEK293 Ca counter inactive | HEK293 Ca cntr2 inactive
COc1ccc(-c2nc(C3CCCCC3)c3cc(OC)ccc3n2)cc1	MrgX1 antag -5 | MrgX1 ant reconf inactive | HEK293 Ca flux inactive | HEK293 Ca counter inactive | HEK293 Ca cntr2 inactive
CCOc1ccc(C(NC(C)=O)c2ccc(OC)c(OC)c2)cc1 (stereo unspecified)	MrgX1 antag -4.9 | MrgX1 ant reconf inactive | HEK293 Ca flux inactive | HEK293 Ca counter inactive | HEK293 Ca cntr2 inactive
COc1cccc(NC(=O)c2nc(S(C)(=O)=O)ncc2Cl)c1	MrgX1 antag -5.5 | MrgX1 ant reconf inactive | HEK293 Ca flux inactive | HEK293 Ca counter inactive | HEK293 Ca cntr2 inactive
O=C(c1ccccc1)c1ccc(OCCn2cnc3ccccc3c2=O)cc1	none
Cn1cc(CC(=O)Nc2cccc(C#N)c2)c2ccccc21	MrgX1 antag -4.6 | MrgX1 ant reconf inactive | HEK293 Ca flux inactive | HEK293 Ca counter inactive | HEK293 Ca cntr2 inactive
CC(C)[C@H]1COCCS(=O)(=O)N1Cc1ccccc1F	MrgX1 antag -5.33 | MrgX1 ant reconf inactive | HEK293 Ca flux inactive | HEK293 Ca counter inactive | HEK293 Ca cntr2 inactive
COC(=O)c1cc2c(ccn2-c2ccc(F)cc2)n1Cc1ccc(C#N)cc1	MrgX1 antag -4.7 | MrgX1 ant reconf inactive | HEK293 Ca flux inactive | HEK293 Ca counter inactive | HEK293 Ca cntr2 inactive

High-throughput results as filed in PubChem BioAssay.
